Assay outcomes from PubChem BioAssay.
Only some compounds are listed: those with a hit (about 27% of all), similar ones and a draw of the others.
CYP2C19 activ: human CYP2C19 activators, primary screen, biochemical, luminescence; activation factor at 5 µM; Cytochrome P450 2C19 (Homo sapiens), P33261; 96,000 tested, under 10 active; recombinant CYP2C19, luciferin-H EGE luminescence; active compounds read high; 0 = fully inhibited enzyme, 1 = untreated enzyme;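 active means activation factor of at least 2 at 5 µM in the primary screen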;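 further: 0 = wells with 2.5 mM tranylcypromine and 1 = vehicle-only wells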
HIV Rev-RRE inh: HIV-1 Rev-RRE binding inhibitors, primary screen, biochemical, FRET, protein-RNA interaction. P05866. inhibition, % at 8 µM. Rev peptide-RRE RNA binding. actives 0.79% (n = 97,000);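 active means inhibition above the screen-wide mean plus 3 SD, cut at about 35% in these data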;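 further: 0% = median DMSO wells and 100% = median Neomycin B control wells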
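Test system: Cy5-tagged RRE RNA duplex with fluorescein-tagged Rev peptide; Probe or stimulus: labelled Rev peptide; Schedule: 5 min preincubation and 15 min binding, 25 °C; Signal: FRET fluorescence readout; Evaluation: % inhibition from 671/540 nm acceptor-to-donor ratio, scaled between controls; Control set: DMSO and neomycin B.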
CYP2C19 inhib: blockers of cytochrome P450 2C19 activity – biochemical, luminescence, ADME assay, primary screen. CYP2C19 Supersomes, luciferin-H EGE luminescence, 30 min. P33261. AID 778, 2007. actives 21% (n = 96,000). inhibition, % at 5 µM;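 active means CYP2C19 inhibition above a set limit at 5 µM in the primary screen, cut at about 50% in these data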;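 further: plate controls were negative control wells for no effect and 2.5 mM tranylcypromine positive control for full effect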
CYP2C9 act: human CYP2C9 activators, primary screen, biochemical, luminescence; Cytochrome P450 2C9 (Homo sapiens), P11712; actives 1.4% (n = 96,000); activation factor at 5 µM; recombinant CYP2C9, luciferin-H conversion; active compounds read high; factor 1 = untreated enzyme, 0 = blocked;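 active means activation factor of 2 or more for CYP2C9 at a 5 µM dose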;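 further: 0 = sulfaphenazole-blocked wells and 1 = vehicle-only wells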
Cav32 inh: Cav3.2 calcium influx blockers – cell-based, Fluo-4 calcium fluorescence, FDSS, MLSMR library, primary screen. B-score at 10 µM. actives 4% (n = 100,000). Cav3.2-expressing cells; active compounds read low. AID 449739, 2010;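 active means single-dose well whose peak fluorescence ratio is a statistical outlier from its plate by either plate-standardised score or position-corrected B-score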
CYP2C9 inh: blockers of cytochrome P450 2C9 activity – biochemical, luminescence, ADME assay, primary screen | CYP2C9 Supersomes, luciferin-H conversion | inhibition, % at 5 µM | actives 20% (n = 96,000);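 active means blocking of liver enzyme CYP2C9 beyond about 50% at 5 µM, limit read from the data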
* = called active by the depositor; nt = no result shown.

SMILES	CYP2C19 activ	HIV Rev-RRE inh	CYP2C19 inhib	CYP2C9 act	Cav32 inh	CYP2C9 inh
O=C(Nc1nccs1)c1cn(-c2ccccc2)nc1-c1ccccc1	0.8	-4.0	21.4	0.4	-2.85	62.1*
CC(=O)Nc1ccc(S(=O)(=O)Nc2cccc(-c3nc4ccccc4o3)c2)cc1	0.1	12.7	91.0*	0	-2.37	97.9*
COC(=O)C(C)n1cnc2c(nnn2-c2ccc(OC)cc2)c1=O (configuration not stated)	1	4.2	0.9	0.9	0.345	11.0
COc1ccc(NC(=O)CN(C)S(=O)(=O)c2ccccc2)cc1	0.4	7.4	61.5*	0.5	-0.517	54.6*
Cn1cccc1Cc1nnc(SCC(=O)Nc2ccc(F)cc2F)n1-c1ccc(F)cc1	0.5	-3.6	51.9*	0.4	-4.52*	57.9*
CC(C)[C@@H]1NC(=O)c2cc([N+](=O)[O-])cc(F)c2NCCC[C@@H](C(N)=O)NC(=O)[C@H](CO)NC1=O	nt	nt	nt	nt	0.199	nt
Cn1c(=O)c2cc(S(=O)(=O)NC(C(=O)N3CCCCCC3)c3ccccc3)ccc2n(C)c1=O (configuration not stated)	0.5	3.0	47.3	0.6	nt	41.1
CN1CCN(C(=S)Nc2ccccc2Cl)CC1	1	5.7	3.0	0.9	0.416	9.3
CC1CC(C)CN(S(=O)(=O)c2ccc(C(=O)N3CCN(c4ccccc4)CC3)cc2)C1 (configuration not stated)	0.3	-1.2	68.1*	0.2	-3.31	81.7*
CCCOc1ccc(/C(O)=C2\C(=O)C(=O)N(CCCOC)C23C(=O)N(C)c2ccccc23)cc1 (configuration not stated)	1	nt	-2.2	1.1	-0.392	-11.8
COc1ccc(/C=N/NC(=O)CC(=O)NCCc2ccccc2)cc1OC	0.7	3.6	33.4	0.9	0.0201	7.9
Cc1ccc(NC(=O)CSC2=C(C#N)C(c3ccco3)CC(=O)N2)cc1 (configuration not stated)	0.2	-4.0	81.4*	0.5	-0.391	49.9
CC(=O)N1CCc2cc(Br)cc(S(=O)(=O)NCC3CCCO3)c21 (configuration not stated)	0.8	-0.6	24.5	1.1	-0.137	-5.0
COc1ccc(OC)c(NC(=O)c2ccc(CN(c3cc(Cl)ccc3C)S(=O)(=O)c3ccccc3)cc2)c1	1	12.0	3.0	0.6	-0.605	39.0
COC(=O)[C@H](C)NC(=O)Nc1ccc(Oc2ccccc2)cc1	0.6	3.4	37.0	0.8	1.25	20.8
COc1ccccc1NC(=O)CSc1nnc(-c2ccccn2)n1Cc1ccco1	0.6	4.7	37.8	0.2	-1.11	76.9*
Cn1cc([N+](=O)[O-])c(C(=O)Nc2cc(Oc3cccnc3)cc([N+](=O)[O-])c2)n1	0.3	-0.7	72.4*	0.2	0.0706	78.1*
Cc1cc(NC(=O)CS(=O)(=O)c2cn(Cc3ccccc3Cl)c3ccccc23)no1	0.6	12.2	40.2	0.3	-2.07	67.6*
CCc1[nH]nc2c1C(c1ccc(Br)s1)C(C#N)=C(N)O2 (configuration not stated)	0.3	2.3	67.3*	0.3	-0.34	66.2*
N#CC1=C(N)SC(N)=C(C#N)C1c1c(Cl)cccc1Cl	0.1	10.9	89.3*	0	0.849	95.1*
Cc1noc(C)c1COC(=O)c1cc2c3ccccc3n(C)c2s1	0.4	11.3	57.1*	0.2	0.105	81.3*
O=C(Nc1ncccc1Cl)C(Sc1ccccc1)c1ccccc1 (configuration not stated)	0.4	10.6	58.0*	0.5	-1.18	54.8*
O=C(c1cccc(S(=O)(=O)NCc2ccccc2)c1)N1CCN(Cc2ccccc2)CC1	0.4	11.4	64.8*	0.7	-1.6	30.2
COc1ccccc1N1CCN(C(=O)c2ccc(Cl)c(S(=O)(=O)NCc3ccco3)c2)CC1	0.3	3.6	69.6*	0.2	-0.313	77.4*
COc1cccc(-c2noc(Cn3nc(C)c([N+](=O)[O-])c3C)n2)c1	0.4	0.9	55.5*	0.7	-1.28	31.1
SMILES	CYP2C19 activ	HIV Rev-RRE inh	CYP2C19 inhib	CYP2C9 act	Cav32 inh	CYP2C9 inh
Cc1ccc(CC(NC(=O)c2ccccc2)C(=O)NCC(=O)O)cc1 (configuration not stated)	1	5.1	-4.8	1.2	-0.0937	-22.9
CC1(C)NC(=O)N(CCOCCOc2ccccc2)C1=O	0.5	9.5	47.6	0.8	-0.106	17.6
C=CCn1c(COc2ccc(Cl)cc2)nnc1SCC(=O)N1CC(=O)Nc2ccccc21	0.7	10.7	30.8	2.6*	-1.97	-156.3
O=C(CN(c1ccccc1)S(=O)(=O)c1ccccc1[N+](=O)[O-])NN=C1CCCCCCC1	0.4	6.0	64.3*	0.6	-3.64	35.2
CCOC(=O)c1ccc(NC(=O)Nc2ccc(S(N)(=O)=O)cc2)cc1	1	0.2	0.8	0.9	0.017	6.4
COc1cc(C2=CCN(C(C)=O)CC2)ccc1OC(C)=O	nt	nt	nt	nt	1.18	nt
CCCCc1cc(=O)oc2cc(OCc3nn[nH]n3)c(Cl)cc12	0.6	-3.7	43.8	0.2	nt	80.3*
CCOC(=O)c1c(NC(=O)CSc2n[nH]c(N)n2)sc(CC)c1C	0.5	nt	49.5	0.2	-3.43	75.5*
COc1ccc(NS(=O)(=O)c2cc(-c3nnnn3C)ccc2OC)cc1	0.7	-1.6	33.1	0.8	0.423	19.8
COC(=O)C1CCN(C(=O)c2c(-c3ccccc3Cl)noc2C)CC1	0.5	1.2	54.3*	0.9	0.317	14.8
Cn1c(COc2ccc3ccccc3c2)nnc1SCC(=O)OC1CCCCC1	nt	3.8	nt	nt	-3.69	nt
O=C(Cn1c(=O)oc2cc(S(=O)(=O)N3CCCC3)ccc21)NCc1ccc(F)cc1	0.9	-0.9	5.4	0.1	0.418	85.1*
COc1cccc(C(=O)Nc2cccnc2)c1	0.7	9.5	26.2	0.9	nt	14.0
Cc1nc2ccccc2n1-c1ccccc1	0.3	8.0	66.8*	0.6	0.262	40.0
O=C(CSc1nnc(Cc2cccs2)n1Cc1ccco1)Nc1cccc(Cl)c1	0.6	9.5	38.1	0.9	-3.48	13.8
COc1ccc(C2C(=O)N(C3CCCCC3)CC(=O)N2CCc2ccccc2)cc1OC (configuration not stated)	0.9	4.5	7.3	0.7	0.578	26.0
O=C(c1ccccc1S(=O)(=O)NCc1ccccc1)N1CCCC1	0.1	nt	89.8*	0.3	0.333	66.1*
CCCNC(=O)C1CC(c2ccc(C(F)(F)F)cc2)=NO1 (configuration not stated)	nt	nt	nt	nt	0.221	nt
